Calls of active or inactive are those of the source. The rule behind the calls is not given here.
Assays:
[1] = Oral bioavailability in Sprague-Dawley rat at 4 mg/kg; type: ADME, organism-based; conditions: in vivo
[2] = Volume of distribution at steady state in Sprague-Dawley rat at 1 mg/kg, iv; type: ADME, organism-based; set-up: dose 1 mg/kg, route intravenous; conditions: in vivo, read-out: Vdss
Cytochrome P450 2D6 = Cytochrome P450 2D6 (Homo sapiens, UniProt P10635); assay: Inhibition of CYP2D6; type: ADME
Sequence of Cytochrome P450 2D6 (P10635 whole entry): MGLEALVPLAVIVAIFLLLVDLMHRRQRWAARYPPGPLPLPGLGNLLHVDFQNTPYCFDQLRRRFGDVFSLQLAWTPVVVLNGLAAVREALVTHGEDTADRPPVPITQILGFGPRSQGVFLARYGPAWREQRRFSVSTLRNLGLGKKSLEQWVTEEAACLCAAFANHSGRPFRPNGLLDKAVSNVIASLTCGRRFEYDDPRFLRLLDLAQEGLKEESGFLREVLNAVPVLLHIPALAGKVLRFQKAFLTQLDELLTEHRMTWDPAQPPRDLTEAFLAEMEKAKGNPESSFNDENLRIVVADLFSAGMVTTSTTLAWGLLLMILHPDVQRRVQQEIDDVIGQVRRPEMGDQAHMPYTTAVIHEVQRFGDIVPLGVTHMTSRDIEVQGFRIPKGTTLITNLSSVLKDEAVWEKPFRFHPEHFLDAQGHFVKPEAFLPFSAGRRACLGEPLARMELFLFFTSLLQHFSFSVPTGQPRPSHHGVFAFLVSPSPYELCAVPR

[3] = target: T1, Prostaglandin D2 receptor (Homo sapiens) (UniProt Q13258); assay: Antagonist activity at prostanoid DP1 receptor; type: functional
T1 sequence (whole entry): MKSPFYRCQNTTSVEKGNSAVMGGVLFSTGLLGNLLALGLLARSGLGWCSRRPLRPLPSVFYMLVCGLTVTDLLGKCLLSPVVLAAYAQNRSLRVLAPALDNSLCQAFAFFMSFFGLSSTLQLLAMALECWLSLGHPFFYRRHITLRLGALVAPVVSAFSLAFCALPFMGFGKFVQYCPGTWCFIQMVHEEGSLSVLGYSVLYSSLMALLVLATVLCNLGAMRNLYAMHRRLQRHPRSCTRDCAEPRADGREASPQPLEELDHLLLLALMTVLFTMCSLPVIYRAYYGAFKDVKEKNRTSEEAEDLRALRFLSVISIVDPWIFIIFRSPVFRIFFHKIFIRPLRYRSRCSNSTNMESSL

[4] = target: Prostaglandin G/H synthase 1 (Homo sapiens) (UniProt P23219); assay: Inhibition of COX1 assessed as inhibition of arachidonic acid-induced platelet aggregation at >/= 1 uM
Sequence of Prostaglandin G/H synthase 1 (Homo sapiens) (P23219 whole entry): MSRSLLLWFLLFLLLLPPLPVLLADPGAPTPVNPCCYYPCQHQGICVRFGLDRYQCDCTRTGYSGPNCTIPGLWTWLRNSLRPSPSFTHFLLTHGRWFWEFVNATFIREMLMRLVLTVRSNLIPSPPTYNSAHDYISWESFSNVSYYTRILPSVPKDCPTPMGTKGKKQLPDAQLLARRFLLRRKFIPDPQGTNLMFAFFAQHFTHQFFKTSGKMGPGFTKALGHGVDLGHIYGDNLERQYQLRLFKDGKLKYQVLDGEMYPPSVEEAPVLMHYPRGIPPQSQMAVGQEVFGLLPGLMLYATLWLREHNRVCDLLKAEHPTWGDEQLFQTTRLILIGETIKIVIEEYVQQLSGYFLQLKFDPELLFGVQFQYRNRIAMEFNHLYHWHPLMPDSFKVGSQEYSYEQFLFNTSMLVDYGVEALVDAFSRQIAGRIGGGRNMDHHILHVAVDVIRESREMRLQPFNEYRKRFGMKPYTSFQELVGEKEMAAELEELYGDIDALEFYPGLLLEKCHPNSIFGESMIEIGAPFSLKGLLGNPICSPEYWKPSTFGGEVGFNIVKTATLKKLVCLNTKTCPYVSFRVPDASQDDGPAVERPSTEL

[5] = target: T2, Prostaglandin D2 receptor 2 (Homo sapiens, UniProt Q9Y5Y4); assay: Antagonist activity against human CRTh2 receptor in human eosinophils assessed as inhibition of DK-PGD2-induced CD11b expression; type: functional
T2 sequence (Q9Y5Y4 whole entry): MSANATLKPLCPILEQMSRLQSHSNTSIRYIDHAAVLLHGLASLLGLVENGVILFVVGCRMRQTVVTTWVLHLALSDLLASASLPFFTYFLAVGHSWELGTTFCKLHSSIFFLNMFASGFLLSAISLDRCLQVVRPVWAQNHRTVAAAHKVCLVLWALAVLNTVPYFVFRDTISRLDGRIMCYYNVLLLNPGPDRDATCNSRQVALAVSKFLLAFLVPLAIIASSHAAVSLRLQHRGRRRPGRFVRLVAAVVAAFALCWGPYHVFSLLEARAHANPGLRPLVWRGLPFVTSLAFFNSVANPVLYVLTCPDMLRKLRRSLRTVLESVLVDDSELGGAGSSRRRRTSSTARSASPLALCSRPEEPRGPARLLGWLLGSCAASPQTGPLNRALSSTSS

[6] = Clearance in Sprague-Dawley rat at 1 mg/kg, iv; type: ADME, organism-based; set-up: dose 1 mg/kg, route intravenous; conditions: in vivo
[7] = Lipophilicity, log D of the compound at pH 7.4; conditions: buffer
Cytochrome P450 3A4 = Cytochrome P450 3A4 (Homo sapiens, UniProt P08684); assay: Inhibition of CYP3A4; type: ADME
Sequence of Cytochrome P450 3A4 (P08684 whole entry): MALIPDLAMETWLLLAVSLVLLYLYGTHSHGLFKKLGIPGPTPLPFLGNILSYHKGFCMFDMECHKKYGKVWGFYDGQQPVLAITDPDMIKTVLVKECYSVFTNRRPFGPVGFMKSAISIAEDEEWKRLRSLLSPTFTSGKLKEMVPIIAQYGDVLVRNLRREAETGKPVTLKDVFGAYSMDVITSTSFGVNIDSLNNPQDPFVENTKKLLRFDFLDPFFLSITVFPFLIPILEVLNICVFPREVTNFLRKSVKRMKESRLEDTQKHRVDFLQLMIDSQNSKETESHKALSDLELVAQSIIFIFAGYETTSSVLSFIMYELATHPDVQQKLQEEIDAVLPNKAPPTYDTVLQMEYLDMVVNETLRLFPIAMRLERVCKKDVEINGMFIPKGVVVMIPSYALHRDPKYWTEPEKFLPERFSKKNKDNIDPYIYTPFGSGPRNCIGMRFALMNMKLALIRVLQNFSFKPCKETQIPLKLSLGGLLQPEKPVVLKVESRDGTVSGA

[8] = Intrinsic clearance in rat hepatocytes assessed as per 1 x 10^6 cells
Cytochrome P450 1A2 = target: T3, Cytochrome P450 1A2 (Homo sapiens, UniProt P05177); assay: Inhibition of CYP1A2; type: ADME
T3 sequence (P05177 whole entry): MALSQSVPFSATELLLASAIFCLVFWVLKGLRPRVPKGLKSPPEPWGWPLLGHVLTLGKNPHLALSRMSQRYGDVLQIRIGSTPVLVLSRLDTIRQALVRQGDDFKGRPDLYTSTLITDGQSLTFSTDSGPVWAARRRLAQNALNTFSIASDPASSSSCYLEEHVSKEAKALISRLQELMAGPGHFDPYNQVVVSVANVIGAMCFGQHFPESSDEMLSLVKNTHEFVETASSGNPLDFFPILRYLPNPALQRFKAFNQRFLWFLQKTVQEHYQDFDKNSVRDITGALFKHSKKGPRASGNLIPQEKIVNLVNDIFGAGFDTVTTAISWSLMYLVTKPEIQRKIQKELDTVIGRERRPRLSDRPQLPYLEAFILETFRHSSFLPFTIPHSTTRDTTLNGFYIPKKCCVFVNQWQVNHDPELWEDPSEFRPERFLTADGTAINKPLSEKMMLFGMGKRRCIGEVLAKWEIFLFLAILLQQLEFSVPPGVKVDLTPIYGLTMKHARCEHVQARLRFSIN

[9] = target: T4, Thromboxane A2 receptor (Homo sapiens) (UniProt P21731); assay: Antagonist activity at prostanoid TP receptor assessed as inhibition of arachidonic acid-induced platelet aggregation at >/= 1 uM; type: functional
T4 sequence (whole entry): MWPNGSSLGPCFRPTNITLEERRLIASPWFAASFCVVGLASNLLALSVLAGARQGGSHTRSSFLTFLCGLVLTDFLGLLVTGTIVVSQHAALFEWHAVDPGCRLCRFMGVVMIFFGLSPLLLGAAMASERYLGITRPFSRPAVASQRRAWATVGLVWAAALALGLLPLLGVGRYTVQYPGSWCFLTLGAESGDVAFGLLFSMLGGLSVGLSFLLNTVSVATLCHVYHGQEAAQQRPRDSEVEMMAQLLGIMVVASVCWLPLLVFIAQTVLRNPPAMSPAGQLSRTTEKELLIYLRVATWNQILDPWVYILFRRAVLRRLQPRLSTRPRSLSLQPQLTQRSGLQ

[10] = target: T2, Prostaglandin D2 receptor 2; assay: Displacement of [3H]PGD2 from human CRTH2 receptor
Procedure, shortened: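 Radioligand binding with ³H-PGD₂ as the labelled ligand; IC₅₀ reported as mean of n >2 measurements.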

[11] = Inhibition of human recombinant aldose reductase 2 after 15 mins by spectrophotometry analysis
[12] = Half life in Sprague-Dawley rat at 1 mg/kg, iv; type: ADME, organism-based; set-up: dose 1 mg/kg, route intravenous; conditions: in vivo
Cytochrome P450 2C9 = Cytochrome P450 2C9 (Homo sapiens, UniProt P11712); assay: Inhibition of CYP2C9; type: ADME
Sequence of Cytochrome P450 2C9 (P11712 whole entry): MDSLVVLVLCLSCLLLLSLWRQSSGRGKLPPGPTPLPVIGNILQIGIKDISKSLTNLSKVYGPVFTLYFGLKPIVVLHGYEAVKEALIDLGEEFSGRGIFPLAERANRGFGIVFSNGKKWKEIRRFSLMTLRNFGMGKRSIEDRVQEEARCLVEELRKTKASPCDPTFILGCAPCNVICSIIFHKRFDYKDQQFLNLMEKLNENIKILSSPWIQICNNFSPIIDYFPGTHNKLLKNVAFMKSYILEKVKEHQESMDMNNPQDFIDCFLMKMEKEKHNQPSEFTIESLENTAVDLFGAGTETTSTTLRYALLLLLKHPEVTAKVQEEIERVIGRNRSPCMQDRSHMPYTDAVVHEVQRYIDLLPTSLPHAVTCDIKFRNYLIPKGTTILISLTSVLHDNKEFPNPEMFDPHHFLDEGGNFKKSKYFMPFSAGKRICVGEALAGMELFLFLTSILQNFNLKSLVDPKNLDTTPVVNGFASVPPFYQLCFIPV

`CC(=O)Nc1cccc2c1c(Sc1ccc(Cl)cc1)c(C)n2CC(=O)O` [AZD1981] showed a bioavailability [1] of 63%, a Vd [2] of 0.5 L/kg and an IC50 (Cytochrome P450 2D6) greater than 10000 nM. The Activity [3] was “inactive”, the inhibition [4] was “inactive” and the IC50 [5] was 10 nM. The clearance [6] was 4 mL/min/kg, the logD [7] was -0.2 and the IC50 (Cytochrome P450 3A4) was greater than 10000 nM. For the same compound, the hepatocyte CLint [8] was 1 µL/min/1e6 cells, the IC50 (Cytochrome P450 1A2) was greater than 10000 nM and the inhibition [9] was “inactive”. For the same compound, the IC50 [10] was 4.3 nM, the IC50 [11] was 2510 nM and the half-life [12] was 1.9 h. For the same compound, the IC50 (Cytochrome P450 2C9) was greater than 10000 nM.
